Experiments:
CAKI-1 = test: Concentration of compound that cause 50% cytotoxicity of CAKI-1 renal cancer cell line; type: functional; conditions: Homo sapiens, read-out: Log LC50 (the source's name) (converted)
In short: (§1)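 NCI 60-cell-line panel screen. Each line was seeded in 96-well plates at a density set by its growth characteristics and incubated drug-free for 24 h. Test agents were then added at five 10-fold dilutions, with a top concentration of 100 μM.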

SW-620 = test: In vitro lethal concentration against least sensitive colon SW-620 cell line; type: functional; conditions: Homo sapiens, read-out: LC50 (the source's name)
OVCAR-8 = test: Concentration of compound that cause 50% cytotoxicity of OVCAR-8 ovarian cancer cell line; type: functional; conditions: Homo sapiens, read-out: Log LC50 (the source's name) (converted); in short: as §1
[1] = test system: Panel NCI-60 (60 carcinoma cell lines); test: In vitro mean growth lethal concentration in renal subpanel against 60-cell panel; type: functional; conditions: Homo sapiens, read-out: Mean LC50
HCT-116 [2] = test: In vitro lethal concentration against most sensitive colon HCT116 cell line; type: functional; conditions: Homo sapiens, read-out: LC50 (the source's name)
SF-268 = test: Concentration of compound that cause 50% cytotoxicity of SF-268 CNS cancer cell line; type: functional; conditions: Homo sapiens, read-out: Log LC50 (the source's name) (converted); in short: as §1
Hs-578T = test: Concentration of compound that cause 50% cytotoxicity of Hs 578.T breast cancer cell line; type: functional; conditions: Homo sapiens, read-out: LC50 (the source's name); in short: as §1
HOP-92 = test: Concentration of compound that cause 50% cytotoxicity of HOP-92 non small cell lung cancer cell line; type: functional; conditions: Homo sapiens, read-out: Log LC50 (the source's name) (converted); in short: as §1
ACHN [3] = test: Concentration of compound that cause 50% cytotoxicity of ACHN renal cancer cell line; type: functional; conditions: Homo sapiens, read-out: Log LC50 (the source's name) (converted); in short: as §1
SN12C = test: Concentration of compound that cause 50% cytotoxicity of SN12C renal cancer cell line; type: functional; conditions: Homo sapiens, read-out: Log LC50 (the source's name) (converted); in short: as §1
EKVX = test: Concentration of compound that cause 50% cytotoxicity of EKVX non small cell lung cancer cell line; type: functional; conditions: Homo sapiens, read-out: Log LC50 (the source's name) (converted); in short: as §1
HCT-116 [4] = test: Concentration of compound that cause 50% cytotoxicity of HCT116 colon cancer cell line; type: functional; conditions: Homo sapiens, read-out: Log LC50 (the source's name) (converted); in short: as §1
KM12 = test: Concentration of compound that cause 50% cytotoxicity of KM12 colon cancer cell line; type: functional; conditions: Homo sapiens, read-out: Log LC50 (the source's name) (converted); in short: as §1
NCI-H460 = test: Concentration of compound that cause 50% cytotoxicity of NCI-H460 non small cell lung cancer cell line; type: functional; conditions: Homo sapiens, read-out: Log LC50 (the source's name) (converted); in short: as §1
A498 = test: Concentration of compound that cause 50% cytotoxicity of A498 renal cancer cell line; type: functional; conditions: Homo sapiens, read-out: Log LC50 (the source's name) (converted); in short: as §1
U-251 = test: Concentration of compound that cause 50% cytotoxicity of U251 CNS cancer cell line; type: functional; conditions: Homo sapiens, read-out: Log LC50 (the source's name) (converted); in short: as §1
SNB-75 = test: Concentration of compound that cause 50% cytotoxicity of SNB-75 CNS cancer cell line; type: functional; conditions: Homo sapiens, read-out: Log LC50 (the source's name) (converted); in short: as §1
DU-145 = test: Concentration of compound that cause 50% cytotoxicity of DU-145 prostate cancer cell line; type: functional; conditions: Homo sapiens, read-out: Log LC50 (the source's name) (converted); in short: as §1
MDA-N = test: Concentration of compound that cause 50% cytotoxicity of MDA-N breast cancer cell line; type: functional; conditions: Homo sapiens, read-out: Log LC50 (the source's name) (converted); in short: as §1
SK-MEL-5 = test: Concentration of compound that cause 50% cytotoxicity of SK-MEL-5 melanoma cell line; type: functional; conditions: Homo sapiens, read-out: Log LC50 (the source's name) (converted); in short: as §1
ACHN [5] = test: In vitro lethal concentration against most sensitive ACHN cell line; type: functional; conditions: Homo sapiens, read-out: LC50 (the source's name)
NCI-H23 = test: Concentration of compound that cause 50% cytotoxicity of NCI-H23 non small cell lung cancer cell line; type: functional; conditions: Homo sapiens, read-out: Log LC50 (the source's name) (converted); in short: as §1
HCC 2998 = test: Concentration of compound that cause 50% cytotoxicity of HCC2998 colon cancer cell line; type: functional; conditions: Homo sapiens, read-out: Log LC50 (the source's name) (converted); in short: as §1
HCT-15 = test: Concentration of compound that cause 50% cytotoxicity of HCT-15 colon cancer cell line; type: functional; conditions: Homo sapiens, read-out: Log LC50 (the source's name) (converted); in short: as §1
A549 = test: Concentration of compound that cause 50% cytotoxicity of A549/ATCC non small cell lung cancer cell line; type: functional; conditions: Homo sapiens, read-out: Log LC50 (the source's name) (converted); in short: as §1
[6] = Inhibitory activity against MDA-468 mammary carcinoma cell line; type: functional, cell-based, Homo sapiens; conditions: mda-mb-468
In short: (§2)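 Cells grown in RPMI 1640 with 2 mM L-glutamine and 10% fetal calf serum, 37 °C, 5% CO2. Seeded at 5 × 10³ per well, 24 h adherence, then drug 0.1 nM–100 μM final (n = 8; DMSO stocks, dilutions in medium) for 72 h.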

[7] = test system: Panel NCI-60 (60 carcinoma cell lines); test: In vitro mean growth inhibitory activity against 60-cell panel; type: functional; conditions: Homo sapiens
LOX IMVI = test: Concentration of compound that cause 50% cytotoxicity of LOX IMVI melanoma cell line; type: functional; conditions: Homo sapiens, read-out: Log LC50 (the source's name) (converted); in short: as §1
SK-MEL-28 = test: Concentration of compound that cause 50% cytotoxicity of SK-MEL-28 melanoma cell line; type: functional; conditions: Homo sapiens, read-out: Log LC50 (the source's name) (converted); in short: as §1
UACC-62 = test: Concentration of compound that cause 50% cytotoxicity of UACC-62 melanoma cell line; type: functional; conditions: Homo sapiens, read-out: Log LC50 (the source's name) (converted)
M14 = test: Concentration of compound that cause 50% cytotoxicity of M14 melanoma cell line; type: functional; conditions: Homo sapiens, read-out: Log LC50 (the source's name) (converted); in short: as §1
HCT-116 [8] = test: Inhibitory activity against HCT116 colon cancer cell line; type: functional, cell-based; conditions: Homo sapiens; in short: as §2

Compound O=C1C=CC(O)(c2nc3ccccc3s2)C=C1 has a CC50 (CAKI-1) of 1.35 µM, a CC50 (SW-620) greater than 100 µM and a CC50 (OVCAR-8) of 5.01 µM. It also gave a CC50 [1] of 1.57 µM, a CC50 (HCT-116 [2]) of 0.43 µM and a CC50 (SF-268) of 6.31 µM. The CC50 (Hs-578T) was greater than 4 µM, the CC50 (HOP-92) was 3.72 µM and the CC50 (ACHN [3]) was 2.75 µM. For the same compound, the CC50 (SN12C) was 1.45 µM, the CC50 (EKVX) was 5.75 µM and the CC50 (HCT-116 [4]) was 0.468 µM. It also gave a CC50 (KM12) of 4.37 µM, a CC50 (NCI-H460) of 44.7 µM and a CC50 (A498) of 8.51 µM. The CC50 (U-251) was 2.57 µM, the CC50 (SNB-75) was 4.68 µM and the CC50 (DU-145) was 3.39 µM. It also gave a CC50 (MDA-N) of 1 µM, a CC50 (SK-MEL-5) of 24 µM and a CC50 (ACHN [5]) of 0.69 µM. For the same compound, the CC50 (NCI-H23) was 5.13 µM, the CC50 (HCC 2998) was 0.977 µM and the CC50 (HCT-15) was 2.45 µM. It also gave a CC50 (A549) of 43.7 µM, an IC50 [6] of 0.79 µM and a GI50 [7] of 0.23 µM. For the same compound, the CC50 (LOX IMVI) was 3.8 µM, the CC50 (SK-MEL-28) was 2.51 µM and the CC50 (UACC-62) was 5.75 µM. It also gave a CC50 (M14) of 5.25 µM and an IC50 (HCT-116 [8]) of 0.04 µM.

Reference: ChEMBL document CHEMBL1145965, “4-Substituted 4-hydroxycyclohexa-2,5-dien-1-ones with selective activities against colon and renal cancer cell lines” (J Med Chem, 2003)
